# Assay outcomes deposited in PubChem by Broad Institute.
# Rows were chosen to be rich in hits. Some 2.7% of all compounds tested hit in one or more screens of this group.
# S100A4 MyoIIA: inhibitors of human S100A4 binding to myosin IIA peptide. P26447. AID 652163. 360,000 tested, 0.14% active. S100A4/TAMRA-MyoIIA peptide fluorescence polarization. inhibition, % at 10.7 µM;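 active = mean inhibition of at least 70% across replicates, with every replicate also reaching that level; inconclusive = mean inhibition reaches 70% but some replicates fall short; inactive = mean inhibition below 70%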
# Target sequence (P26447 whole entry, looked up): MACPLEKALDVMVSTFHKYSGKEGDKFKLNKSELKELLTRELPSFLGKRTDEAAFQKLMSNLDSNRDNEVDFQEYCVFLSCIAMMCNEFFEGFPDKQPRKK
#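 Test system: S100A4 monomer protein. Medium: HEPES buffer with Ca2+, pH 7.2. Reagent: fluorescent myosin IIA peptide, 5 nM. Compound dosing: single-point compound testing. Timing: 5 min between mix addition and reading. Benchmarks: DMSO neutral and TFP positive wells.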
# AF4-AF9 inh: blocks AF4 peptide binding to human AF9 | P42568 | 350,000 tested, 0.47% active | inhibition, % at 10 µM | AlphaScreen, biotin-AF4 peptide binding to FLAG-AF9 | AID 651704;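 active = every replicate reaching a set inhibition limit, whatever the replicate mean, cut at about 25% in these data; inconclusive = mean inhibition reaches that limit but some replicates miss it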;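 also: 0% = plate neutral control median and 100% = total signal loss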
# SIRT5 inh: blocks human SIRT5 desuccinylation of peptide; Purified SirT5, succinyl-peptide AMC, trypsin-coupled fluorescence; 330,000 tested, 1.1% active; inhibition, % at 15 µM; in the data active = inhibition above about 15%; inconclusive = no clear call, values can overlap the other calls
# Target sequence (Q9NXA8 whole entry, looked up): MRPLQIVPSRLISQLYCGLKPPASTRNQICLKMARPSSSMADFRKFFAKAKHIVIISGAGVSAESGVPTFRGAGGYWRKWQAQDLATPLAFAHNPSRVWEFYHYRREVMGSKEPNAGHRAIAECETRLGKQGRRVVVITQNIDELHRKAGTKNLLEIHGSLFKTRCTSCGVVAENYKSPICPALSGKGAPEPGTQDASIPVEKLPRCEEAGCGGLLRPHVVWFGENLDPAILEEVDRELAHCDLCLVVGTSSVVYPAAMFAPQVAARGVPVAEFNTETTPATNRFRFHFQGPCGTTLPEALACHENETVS
# CaV13 FRET inh: Disruptors of the CACNA1D IQ motif to Ca2+-dependent inactivation inhibitor domain association, primary screening, Förster resonance energy transfer in intact living …; 340,000 tested, 0.098% active; HEK cells, CFP/YFP FRET ICDI-IQ, plate reader, 10 min; percent FRET-ratio fall versus neutral wells; inhibition, % at 12.3 µM; AID 743397;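 active = mean replicate inhibition of at least 30% and at least 1% of replicates passing that level; inconclusive = only one of the two criteria is met; inactive = neither criterion is met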;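 also: 0% = median of the neutral control wells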
# DENV2 CPE: protects cells from dengue virus 2 cytopathic effect. DENV2-infected cells, cytopathic effect rescue, plate reader. CPE inhibition, % at 9.99 µM. 350,000 tested, 1.7% active. AID 651640; in the data active = CPE inhibition above about 20%, passing the limit was not always enough; inconclusive = no clear call, values can overlap the other calls; tested in BHK-21 cells;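 also: 0% = median of neutral control wells and 100% = median of positive control wells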
# The depositor's hits bear a star; ? = inconclusive; · = not tested or not shown.
SMILES,S100A4 MyoIIA,AF4-AF9 inh,SIRT5 inh,CaV13 FRET inh,DENV2 CPE
CO[C@H]1/C=C/O[C@@]2(C)Oc3c(C)c(O)c4c(O)c(c(C=NN5CCN(C)CC5)c(O)c4c3C2=O)NC(=O)/C(C)=C\C=C\[C@H](C)[C@H](O)[C@@H](C)[C@@H](O)[C@@H](C)[C@H](OC(C)=O)[C@@H]1C,-2,31*,9,-5,18
C[C@@H]1CCCCO[C@@H](CN(C)C(=O)c2ccccc2)[C@@H](C)CN([C@H](C)CO)C(=O)c2cc(NC(=O)CCC(F)(F)F)ccc2O1,8,-3,1,·,93*
COCC(=O)Nc1ccc2c(c1)C(=O)N(C)C[C@@H](OC)[C@H](C)CN(Cc1ccccc1F)[C@@H](C)CO2,-4,?,2,·,6
COC(=O)c1cc(-c2c(-c3cc(OC)c(OC)c(OC)c3)noc2C)cc([N+](=O)[O-])c1,0,12,-5,-9,21*
CN(CC(=O)Nc1ccc(F)cc1)C(=O)Cn1cnc2ccc([N+](=O)[O-])cc2c1=O,-4,2,24*,-8,-4
CN(C)N1C(N)=C(C#N)C(c2ccc(F)cc2)C2=C1CC(C)(C)CC2=O (configuration not stated),4,-2,-1,-14,9
COc1ccc2c3c([nH]c2c1)[C@@H](CO)N(C(=O)C1CCCC1)CC31CCN(C(=O)NC(C)C)CC1,-1,-1,0,·,-4
C[C@@H]1CN([C@@H](C)CO)C(=O)c2cc(NC(=O)CCCN(C)C)ccc2O[C@@H](C)CCCCO[C@H]1CN(C)C(=O)CCC(F)(F)F,·,·,·,·,-4
COc1ccc(C(=O)NCCOc2cccc(Oc3ccccc3)c2)cc1OC,0,2,-2,-5,48*
CN(C)CC#Cc1ccc([C@H]2[C@@H](CO)N(C(=O)C3CC3)[C@H]2C#N)cc1,8,-2,1,·,32*
CCN(CC(=O)Nc1c(F)cccc1F)C(=O)c1ccc(C(=O)c2ccccc2)cc1,-4,?,-1,-6,11
CCOC(=O)C1=C(COC(=O)c2ccco2)NC(=O)NC1CC (configuration not stated),9,29*,-1,-5,-8
CCN1CCN(c2cc(C)c3cc(NC(=S)NCc4cccs4)ccc3n2)CC1,-3,30*,-2,7,-3
CC1(C)CC(NC(=O)COc2ccccc2Cl)CC(C)(C)N1,-16,-3,-4,-18,33*
CCN(CC)CCCN(C(=O)c1ccc(Br)cc1)c1nc(-c2ccc(OC)cc2)cs1,-2,31*,0,-2,-23
Cc1noc(C)c1-c1ccc(C(=O)Nc2cccc(NS(C)(=O)=O)c2)c2occc12,-1,-5,-1,-5,-5
Cc1ccc(/C=N/NC(=O)C[n+]2ccccc2)o1,3,-1,21*,-3,3
C[C@H]1CN([C@@H](C)CO)S(=O)(=O)c2ccc(C#Cc3cccc(F)c3)cc2O[C@H]1CN(C)S(=O)(=O)c1ccccc1F,-4,-3,42*,·,0
C[C@H]1CN([C@@H](C)CO)S(=O)(=O)c2ccc(C#Cc3ccc(F)cc3)cc2O[C@@H]1CN(C)C(=O)NC1CCCC1,6,0,4,·,-25
O=C(Nc1ccc(F)cc1)N1C[C@H]2[C@@H](c3ccccc31)[C@@H](CO)N2Cc1ccccc1Cl,-6,1,1,·,30*
Cc1ccccc1S(=O)(=O)N1CCCCN2[C@H](CO)[C@@H](c3ccc(-c4ccccc4)cc3)[C@@H]2C1,-1,-4,19*,·,-6
COc1cc(/C=N/N2CCN(Cc3ccc(Cl)cc3)CC2)cc(Br)c1O,2,23,18*,-4,9
C[C@@H]1CN([C@H](C)CO)C(=O)c2cc(NC(=O)CCC(F)(F)F)ccc2O[C@H]1CN(C)Cc1ccc2c(c1)OCO2,-7,-2,-4,·,7
COc1ccc(N2CCN(CC(O)COC(c3ccccc3)c3ccccc3)CC2)cc1 (configuration not stated),0,16,2,0,7
COC(=O)[C@]1(Cc2ccccc2)N[C@H](CN(C)C(C)=O)[C@@H]2C(=O)N(C)C(=O)[C@@H]21,-10,2,·,-5,23*
SMILES,S100A4 MyoIIA,AF4-AF9 inh,SIRT5 inh,CaV13 FRET inh,DENV2 CPE
O=C(C[C@H]1CC[C@@H]2[C@H](COC[C@H](O)CN2C(=O)c2ccncc2)O1)NCc1ccc(-c2ccccc2)cc1,14,-6,0,·,20*
Cc1ccc(S(=O)(=O)N[C@H]2CC[C@@H](CCn3cc(-c4cccc(F)c4)nn3)O[C@H]2CO)cc1,-14,1,2,·,34*
CC(C)NC(=O)N(C)C[C@H]1Oc2cc(C#CC(C)(C)O)ccc2S(=O)(=O)N([C@@H](C)CO)C[C@H]1C,8,-5,-5,·,-2
CO[C@@H]1CN(C)C(=O)c2ccc(NC(=O)Nc3ccccc3F)cc2OC[C@H](C)NC[C@H]1C,-34,1,-5,·,9
C[C@H](CO)N1C[C@H](C)[C@H](CN(C)Cc2ccc(Cl)c(Cl)c2)Oc2ccc(NC(=O)CCCCCC(=O)Nc3ccccc3N)cc2C1=O,-6,-3,24*,·,-3
C#CCN(C[C@H]1[C@H](OC(=O)Nc2c(C)noc2C)[C@H](OC(=O)Nc2c(C)noc2C)C[C@@H](C(=O)OC)[C@H]1C(=O)OC)S(=O)(=O)c1ccc(C)cc1,2,-2,-4,-6,70*
CCCCn1c(N)c(N(CC(C)C)C(=O)CSCc2cccc(C)c2)c(=O)[nH]c1=O,-2,-9,1,-3,3
CC(C)NC(=O)N1CC2(C1)[C@H](c1ccccc1)[C@@H](CO)N2C(=O)C1CCCC1,0,-1,0,·,-8
CO[C@@H](CN(C)S(=O)(=O)c1ccc(F)cc1)[C@@H](C)CN(C(=O)Nc1ccccc1F)[C@H](C)CO,-29,0,3,·,4
COc1ccc(NC(=O)NNc2cc(N3CCOCC3)nc(N3CCOCC3)n2)cc1,-3,-1,-1,-5,-1
CCCNC(=O)Nc1ccc2c(c1)OC[C@@H](C)N(C(C)=O)C[C@@H](C)[C@@H](OC)CN(C)C2=O,3,-1,4,·,3
Cc1ccc(S(=O)(=O)N2CCCCC2)cc1NC(=O)c1ccc2ccccc2n1,0,0,-8,-16,-4
CC(C)C1C(=O)N(Cc2cn(Cc3ccco3)nn2)CCS(=O)(=O)N1Cc1ccc(-c2ccc(F)cc2)cc1 (configuration not stated),19,-3,25*,-8,13
CC1=C(C(=O)N(C(C)C)C(C)C)CC(CC(=O)NC2CCCC2)C(=O)N1CCCN1CCCC1=O (configuration not stated),1,-4,-5,-3,12
O=S(=O)(c1ccccc1F)N1CC[C@@H]2[C@@H](CO)Nc3ccc(-c4ccccc4)cc3[C@@H]21,18,0,6,·,5
CN(C)C(=O)C[C@H]1C[C@@H]2c3cc(NC(=O)CC4CC4)ccc3O[C@@H]2[C@H](CO)O1,14,-7,8,·,16
